E-selectin induc: E-selectin induction on HUVECs | P16581 | HUVEC E-selectin immunofluorescence imaging; normalized: neutral wells 0, TNF-alpha wells 100 | activation, % at 7.58 µM | hit rate 0.37% among 260,000 | AID 686992;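 active = mean E-selectin-positive cell signal at least 10% of the positive control, reached in at least 60% of replicates, without over 20% cell loss; inconclusive = no rule given, readout overlaps actives, possibly toxicity-flagged; inactive = the rest, including those meeting only one limit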
Target sequence (P16581 whole entry, looked up): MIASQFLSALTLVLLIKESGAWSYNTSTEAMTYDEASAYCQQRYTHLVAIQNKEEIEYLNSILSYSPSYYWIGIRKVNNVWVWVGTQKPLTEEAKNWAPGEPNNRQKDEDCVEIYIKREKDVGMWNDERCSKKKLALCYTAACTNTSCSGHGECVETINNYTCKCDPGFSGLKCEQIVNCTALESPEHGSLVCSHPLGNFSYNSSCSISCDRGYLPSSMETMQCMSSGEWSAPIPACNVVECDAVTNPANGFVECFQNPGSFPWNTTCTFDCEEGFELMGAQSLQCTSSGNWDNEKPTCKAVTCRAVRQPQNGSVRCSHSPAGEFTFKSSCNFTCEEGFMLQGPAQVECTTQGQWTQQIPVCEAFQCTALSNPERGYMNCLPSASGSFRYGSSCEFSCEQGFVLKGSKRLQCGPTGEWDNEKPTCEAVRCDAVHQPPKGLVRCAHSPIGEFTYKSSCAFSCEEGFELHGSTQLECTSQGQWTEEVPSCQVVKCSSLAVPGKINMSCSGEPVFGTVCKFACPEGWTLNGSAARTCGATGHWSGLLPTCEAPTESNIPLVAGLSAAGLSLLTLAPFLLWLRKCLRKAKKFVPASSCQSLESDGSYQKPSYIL
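Test system – human umbilical vein endothelial cells (HUVEC), E-selectin induction · Input – 3,000 HUVEC seeded per well · Buffer or medium – EGM-2, gelatin · Compound dosing – single-point compound dose · Detection – immunofluorescence imaging · Measure – percent E-selectin-positive cells · Controls – TNF-alpha high, DMSO low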
SIRT5 inh: inhibitors of human sirtuin-5 desuccinylase; hit rate 1.1% among 330,000; Purified SirT5, succinyl-peptide AMC, trypsin-coupled fluorescence; Q9NXA8; inhibition, % at 15 µM; AID 652115; in the data active = inhibition above about 15%; inconclusive = no clear call, values can overlap the other calls
DENV2 CPE: protects cells from dengue virus 2 cytopathic effect; DENV2-infected cells, cytopathic effect rescue, plate reader; CPE inhibition, % at 9.99 µM; hit rate 1.7% among 350,000; in the data active = CPE inhibition above about 20%, passing the limit was not always enough; inconclusive = no clear call, values can overlap the other calls; tested in BHK-21 cells;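 note: 0% = median of neutral control wells and 100% = median of positive control wells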
Numbers without * were called inactive; ? = inconclusive; · = no result given. An excerpt weighted towards active compounds, which were near 2.8% of everything screened.

SMILES	E-selectin induc	SIRT5 inh	DENV2 CPE
CC(=O)N(C)C[C@H]1Oc2cc(C#CC3CCCC3)ccc2S(=O)(=O)N([C@H](C)CO)C[C@H]1C	1	7	?
COc1ccc(S(=O)(=O)N2CCCCN3[C@H](CO)[C@H](c4ccc(C#CCC(C)C)cc4)[C@@H]3C2)cc1	-1	16*	-6
O=[N+]([O-])c1ccc(OCCCCCN2CCOCC2)cc1	0	0	26*
C[C@H]1CN([C@@H](C)CO)C(=O)c2cc(NC(=O)C3CC3)ccc2O[C@H]1CN(C)S(=O)(=O)c1cn(C)cn1	0	29*	2
OC[C@@H]1CC[C@@H]2O[C@H](CCc3ccc(C#CCc4ccccc4)cc3)[C@@H](n3cc(-c4ccccc4)nn3)C[C@@H]2O1	·	1	-7
CCCN(C)C[C@@H]1Oc2ncc(-c3ccccc3F)cc2C(=O)N([C@H](C)CO)C[C@@H]1C	0	-4	-7
CCNC(=O)C[C@H]1CC[C@@H]2[C@@H](COc3ccc(NC(=O)c4cc(C)on4)cc3C(=O)N2C)O1	0	5	1
COc1ccc(S(=O)(=O)Nc2ccc3c(c2)C(=O)N([C@@H](C)CO)C[C@H](C)[C@@H](CN(C)S(C)(=O)=O)OCCCC[C@@H](C)O3)cc1	0	-9	5
Cc1ccc([C@H]2N[C@]3(CCCN(Cc4cccn4C)C3=O)[C@H]3C(=O)N(Cc4ccccc4)C(=O)[C@@H]23)cc1	1	1	-5
C[C@@H]1CN([C@H](C)CO)C(=O)c2cc(NS(=O)(=O)c3ccc(Cl)cc3)ccc2O[C@@H]1CN(C)S(=O)(=O)c1ccc(F)cc1	1	2	7
CCN(C[C@@H]1N[C@@H](CO)[C@@H]1c1ccc(-c2ccc(F)cc2)cc1)C(=O)COC	0	0	-9
CC(=O)CSc1ccc(-c2nc3ccccc3[nH]2)cn1	·	-15	-10
COc1ccc(S(=O)(=O)N[C@@H]2CC[C@H](CC(=O)O)O[C@H]2CO)cc1	0	-1	9
COc1ccc(S(=O)(=O)N(C)C[C@H]2OCCCC[C@@H](C)Oc3ccc(NS(C)(=O)=O)cc3C(=O)N([C@H](C)CO)C[C@@H]2C)cc1	0	1	10
O=C(NC(c1ccc(Cl)cc1)c1cnccn1)C1CCN(Cc2ccc(Oc3ccccc3)cc2)CC1 (stereo unspecified)	0	0	84*
C[C@@H]1CN([C@@H](C)CO)C(=O)c2cc(C#Cc3cccc(F)c3)cnc2O[C@H]1CN(C)Cc1ccccn1	-1	-2	-7
COc1ccc(S(=O)(=O)N(C)C[C@H]2OCCCC[C@@H](C)Oc3ccc(NS(=O)(=O)c4ccc(Cl)cc4)cc3C(=O)N([C@H](C)CO)C[C@H]2C)cc1	0	23*	-7
C[C@H](CO)N1C[C@H](C)[C@@H](CN(C)Cc2ccccc2)Oc2c(NS(=O)(=O)c3ccc(Cl)cc3)cccc2C1=O	0	-4	1
Cc1ccc(S(=O)(=O)N(C)C[C@H]2OCCCC[C@H](C)Oc3ccc(NS(=O)(=O)c4ccccc4)cc3C(=O)N([C@@H](C)CO)C[C@@H]2C)cc1	0	19*	-5
O=C(C[C@H]1C=C[C@H](NC(=O)Cc2ccccn2)[C@@H](CO)O1)NCCCN1CCOCC1	0	-1	-7
COc1ccc2c3c(n(C)c2c1)[C@H](CO)NCC31CCN(C(C)=O)CC1	0	·	4
COc1ccc(-c2ccccc2[C@H]2[C@@H](C#N)N(C(=O)C3CC3)[C@H]2CO)cc1	0	3	-5
O=C(NCc1ccccc1)C1CCCN(S(=O)(=O)c2ccc(-n3cnnn3)cc2)C1 (stereo unspecified)	31*	2	?
COc1ccc([C@H]2C[C@H](n3cc(COC(=O)c4ccccc4)nn3)[C@@H](O)CN2C(=O)C2CCCCC2)cc1	0	-8	-1
Cc1cccc(-c2ccc([C@H]3[C@@H](CO)N4CCCCN(C(=O)c5cccnc5)C[C@@H]34)cc2)c1	0	-2	32*
SMILES	E-selectin induc	SIRT5 inh	DENV2 CPE
CCNC(=O)C[C@H]1CC[C@@H]2[C@H](COc3ccc(NC(=O)c4cscn4)cc3C(=O)N2C)O1	0	2	7
Cc1ccc(S(=O)(=O)Nc2ccc(N(C)C)cc2)cc1	·	112*	-4
Cc1ccc(C(=O)OCC(=O)NC(=O)c2cccn2C)cc1	·	2	13
C[C@@H]1CN([C@@H](C)CO)C(=O)c2cc(NS(=O)(=O)c3ccc(F)cc3)ccc2O[C@H]1CN(C)C(=O)NC1CCCCC1	?	1	35*
C=CC[C@@H](CC(=O)N[C@@H](CO)Cc1ccccc1)C(=O)N[C@@H](COC(=O)[C@@H](CC=C)Cc1ccc(F)cc1)Cc1c[nH]c2ccccc12	0	·	73*
C[C@H](NC(=O)c1[nH]cnc1C(=O)Nc1ccccc1)C(=O)OC(C)(C)C	0	·	-9
COc1ccc(S(=O)(=O)N2CC[C@@H]3[C@@H](CO)Nc4ccc(-c5ccccc5F)cc4[C@@H]32)cc1	0	·	-1
